Screens (PubChem BioAssay)
IDH1 R132H inh – blocks human IDH1 R132H reductase activity; inhibition, % at 10 µM; diaphorase/resazurin fluorescence, 60 min; hit rate 0.18% among 70,000; AID 624101; in the data active = inhibition above about 34%;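 note: 0% = DMSO and 100% = no enzyme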
Target sequence (O75874 whole entry R132H): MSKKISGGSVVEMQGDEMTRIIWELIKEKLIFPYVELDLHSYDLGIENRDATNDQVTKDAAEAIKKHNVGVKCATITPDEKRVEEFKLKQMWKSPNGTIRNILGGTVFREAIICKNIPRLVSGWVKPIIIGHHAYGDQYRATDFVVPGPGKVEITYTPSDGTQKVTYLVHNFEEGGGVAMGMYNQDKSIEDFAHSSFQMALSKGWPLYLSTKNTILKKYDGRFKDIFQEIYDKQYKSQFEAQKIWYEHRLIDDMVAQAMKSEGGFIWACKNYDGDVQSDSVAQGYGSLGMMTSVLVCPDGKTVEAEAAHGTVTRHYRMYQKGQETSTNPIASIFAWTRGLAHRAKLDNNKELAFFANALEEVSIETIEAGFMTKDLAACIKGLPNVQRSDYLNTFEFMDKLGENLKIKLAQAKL
Pf Dd2 inh – P. falciparum Dd2 growth inhibition; activity change, % at 10 µM; SYBR Green, 72 h; hits give low values; AID 1159554; hit rate 2.3% among 94,000; in the data active = activity change below about -80%
Tcruzi prolif – T. cruzi proliferation inhibition | T. cruzi beta-gal in NIH3T3, GalScreen luminescence, 90 h | inhibition, % at 8.34 µM | hit rate 5.9% among 77,000;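 active = mean inhibition above about 93%, with at least 55% of replicates each passing it, limit read from the data, passing the limit was not always enough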
KDM4C inh – inhibitors of human demethylase GASC-1 KDM4C; GST-KDM4C 2-372, H3K9me3 peptide, LANCE TR-FRET; inhibition, % at 12.5 µM; hit rate 0.15% among 96,000;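 active = mean replicate inhibition above about 25%, with at least 55% of replicates also reaching it, limit read from the data, passing the limit was not always enough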
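System – N-terminal GST-fused human GASC-1 (KDM4C) fragment, residues 2-372 · Input – enzyme final amount 10 nM · Technique – LANCE TR-FRET, Eu antibody, ULight-streptavidin, EDTA, ex 340 nm, em 618/671 nm · Medium – HEPES buffer, pH 7.5, plus ascorbate · Incubation – enzyme reaction 30 min, then detection 60 min, both room temperature · Reagent – H3K9me3 peptide with Fe(II)/2OG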
* = called active by the depositor; / = no result shown. Most compounds without a hit are left out; they make up all but 5.9% or so of the library.

SMILES	IDH1 R132H inh	Pf Dd2 inh	Tcruzi prolif	KDM4C inh
C[C@H](CO)N1C[C@H](C)[C@H](CN(C)C(=O)C2CCCCC2)OCCCC[C@H](C)Oc2ccc(NS(=O)(=O)c3ccc(Cl)cc3)cc2C1=O	/	4	94	-1
N#C[C@H]1[C@@H](c2ccc(C#CC3CCCC3)cc2)[C@@H](CO)N1S(=O)(=O)c1ccccc1	0	-83*	91	-1
CO[C@H]1CN(C)C(=O)c2ccc(NS(=O)(=O)c3ccc(Cl)cc3)cc2OC[C@@H](C)NC[C@H]1C	93*	22	89	80*
C[C@@H]1CN([C@@H](C)CO)C(=O)c2cc(NC(=O)Nc3cccc4ccccc34)ccc2O[C@@H]1CN(C)C(=O)Nc1ccc(C(F)(F)F)cc1	-2	-37	70	-4
C[C@@H]1CCCCO[C@H](CN(C)S(=O)(=O)c2cccs2)[C@H](C)CN([C@@H](C)CO)C(=O)c2cc(NC(=O)Nc3ccc(F)cc3)ccc2O1	/	-53	59	6
COc1ccc2c3c(n(C)c2c1)[C@H](CO)N(Cc1ccncc1)CC31CCN(C(=O)Cc2ccncc2)CC1	/	-87*	/	0
C[C@H](CO)N1C[C@H](C)[C@@H](CN(C)Cc2ccc(-c3ccccc3)cc2)Oc2ccc(NC(=O)Nc3ccc4c(c3)OCO4)cc2CC1=O	0	-82*	56	0
Cc1cccc(NC(=O)CN(C)S(=O)(=O)c2ccc3ccccc3c2)c1C	0	/	/	/
Cc1ccc(S(=O)(=O)Nc2ccc3c(c2)C(=O)N([C@H](C)CO)C[C@@H](C)[C@H](CN(C)S(=O)(=O)c2ccc(C)cc2)OCCCC[C@H](C)O3)cc1	/	-64	91	1
N#C[C@H]1[C@@H](c2ccc(C#CCC3CCCC3)cc2)[C@H](CO)N1C(=O)c1ccccn1	/	-43	101*	-4
CCCC(=O)N1CC2(C1)CN(Cc1ccccc1F)[C@H](CO)c1c2c2ccc(OC)cc2n1C	/	-87*	/	0
N#C[C@H]1[C@H](c2ccc(C#Cc3ccccc3F)cc2)[C@@H](CO)N1C(=O)C1CCCCC1	/	-51	87	-1
CO[C@@H]1CN(C)C(=O)c2cc(NC(=O)Cc3ccccc3)ccc2OC[C@H](C)N(C(=O)c2ccccc2F)C[C@@H]1C	0	-82*	-49	1
CCCNC[C@@H]1[C@@H](c2ccc(C3=CCCC3)cc2)[C@@H](CO)N1C(=O)C1CCCC1	/	-92*	/	-2
C/C=C/c1ccc2c(c1)O[C@@H](CN(C)C(=O)Cc1ccncc1)[C@H](C)CN([C@H](C)CO)S2(=O)=O	2	-84*	17	-1
C[C@@H]1CN([C@@H](C)CO)C(=O)c2c(c3ccccc3n2C)-c2ccccc2CO[C@@H]1CN(C)C(=O)Nc1ccc(-c2ccccc2)cc1	/	-88*	/	-2
COc1ccc(S(=O)(=O)N(C)C[C@H]2OCCCC[C@@H](C)Oc3ccc(NC(=O)Nc4ccc(C(F)(F)F)cc4)cc3C(=O)N([C@@H](C)CO)C[C@H]2C)cc1	/	-85*	89	1
COc1cccc(-c2ccc3c(c2)[C@H]2[C@H](CCN2C(=O)c2cnccn2)[C@H](CO)N3)c1	/	-12	74	5
COC(=O)c1cc(-c2ccccc2)sc1NC(=O)c1cnccn1	0	/	/	/
CC(C)C#Cc1ccc2c(c1)O[C@H](CN(C)Cc1ccncc1)[C@H](C)CN([C@@H](C)CO)S2(=O)=O	6	-35	105*	2
C[C@@H]1CN([C@H](C)CO)C(=O)c2cc(NC(=O)Nc3cccc4ccccc34)ccc2O[C@@H](C)CCCCO[C@@H]1CN(C)S(=O)(=O)c1cn(C)cn1	/	-88*	35	-7
Cc1ccc(-n2c(SCC(=O)Nc3c(F)cc(F)cc3Br)nc3ccccc3c2=O)cc1	0	/	/	/
N#C[C@H]1[C@H](c2ccc(-c3cccc(F)c3)cc2)[C@H](CO)N1C(=O)c1cccnc1	/	-91*	91	-3
COc1ccc(S(=O)(=O)Nc2ccc3c(c2)C(=O)N([C@@H](C)CO)C[C@H](C)[C@@H](CN(C)S(=O)(=O)c2ccccc2)OCCCC[C@@H](C)O3)cc1	-3	-88*	/	-1
COc1ccc2c3c(n(C)c2c1)[C@@H](CO)N(C(=O)c1ccc(F)cc1)CC31CN(C(=O)Nc2ccc(F)cc2)C1	/	-89*	/	-1
SMILES	IDH1 R132H inh	Pf Dd2 inh	Tcruzi prolif	KDM4C inh
COc1cc(Cl)c(C(Nc2ccccn2)c2cc(Cl)c3cccnc3c2O)cc1OC (stereo not given)	0	/	/	/
Cc1noc(C)c1S(=O)(=O)Nc1ccc2c(c1)CC(=O)N([C@H](C)CO)C[C@H](C)[C@@H](CN(C)Cc1ccc(C(=O)Nc3ccccc3N)cc1)O2	-1	-74	/	-1
COc1ccc2c3c([nH]c2c1)[C@@H](CO)N(C(=O)CN(C)C)CC31CN(Cc2ccccc2)C1	/	-55	/	0
CC1(C)CC[C@]2(C(=O)O[C@@H]3O[C@H](CO)[C@@H](O)[C@H](O)[C@H]3O)CC[C@]3(C)C(=CCC4[C@@]5(C)CC[C@H](O[C@@H]6OC[C@H](O)[C@H](O)[C@H]6O[C@@H]6O[C@H](CO)[C@@H](O)[C@H](O)[C@H]6O[C@@H]6OC[C@H](O)[C@H](O)[C@H]6O)[C@@](C)(CO)C5CC[C@]43C)C2C1 (stereo not given in full)	3	/	/	/
COCCNC(=S)Nc1nc(OC)cc(OC)n1	4	/	/	/
N#C[C@@H]1[C@@H](c2ccc(-c3ccc(F)cc3)cc2)[C@@H](CO)N1C(=O)Cc1ccccc1	0	-34	39	-2
CCn1c2ccccc2c2cc(/C=N/NC(=O)CCCCCC(=O)Nc3ccccc3O)ccc21	0	/	/	/
COc1ccc(S(=O)(=O)N(C)C[C@H]2OCCCC[C@H](C)Oc3ccc(NC(=O)Nc4cccc5ccccc45)cc3C(=O)N([C@H](C)CO)C[C@H]2C)cc1	/	-86*	80	-4
CC(C)CC#Cc1cnc2c(c1)C(=O)N([C@@H](C)CO)C[C@@H](C)[C@@H](CN(C)S(=O)(=O)c1ccccc1)O2	0	-27	60	-2
CC(=O)N(C)C[C@@H]1Oc2cc(Br)ccc2S(=O)(=O)N([C@@H](C)CO)C[C@@H]1C	19	-2	11	42*
